Measured values: ChEMBL document CHEMBL5096237, “Orally Bioavailable Prodrugs of ψ-GSH: A Potential Treatment for Alzheimer's Disease” (J Med Chem, 2022)
Each block holds one molecule with its values, some of them ahead of it. Calls of active or inactive are those of the source. No cut-off for these calls is given here.

Assays:
[1] = Stability in CD-1 mouse assessed as half life at gastric phase of gastrointestinal tract at 1 uM measured upto 240 mins by LC-MS/MS analysis; format: ADME; settings: for t1/2: mouse, 4 h, 1 µM
How it was run: (§1)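 Compound at 1 μM final was incubated at 37 °C in plasma, brain homogenate, liver homogenate, simulated gastric fluid or simulated intestinal fluid. Aliquots taken at 0, 5, 15, 30, 60, 120 and 240 min were quenched with 3 volumes of acetonitrile containing 1% formic acid and centrifuged. Supernatants were analyzed by HPLC-UV (254 nm, after Fmoc-Cl derivatization) and/or LC-MS/MS to derive t1/2.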

[2] = Stability in CD-1 mouse assessed as half life at intestinal phase of gastrointestinal tract at 1 uM measured upto 240 mins by LC-MS/MS analysis; format: ADME; settings: for t1/2: mouse, 4 h, 1 µM; how it was run: as §1
[3] = Stability in CD-1 mouse plasma assessed as half life at 1 uM measured upto 240 mins by LC-MS/MS analysis; format: ADME, cell-free; settings: for t1/2: mouse, 4 h, 1 µM; for half-life at 1 µM: CD-1, mouse; how it was run: as §1
[4] = test system: Mus musculus; experiment: Anti-alzheimer activity against oral dosed mouse brain assessed as reduction in AGE level by immunohistochemical analysis; format: functional, organism-based
[5] = Stability in CD-1 mouse plasma at 250 mg/kg, po at 1 uM measured after 6 hrs by LC-MS/MS analysis; format: ADME, organism-based; settings: in vivo
[6] = Reversal of resistant against po dosed Abeta1-42 induced cognitive impairment in mouse assessed as reduction in repetitive arm entries (reference value: 3.22+/-0.27); format: organism-based; settings: in vivo
[7] = Stability in CD-1 mouse liver homogenate assessed as half life at 1 uM measured upto 240 mins by LC-MS/MS analysis; format: ADME, tissue-based
How it was run: (§2)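 Compound at 1 μM final was incubated at 37 °C in plasma, brain homogenate, liver homogenate, simulated gastric fluid or simulated intestinal fluid. Supernatants were analyzed by HPLC-UV (254 nm, after Fmoc-Cl derivatization) and/or LC-MS/MS to derive t1/2.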

[8] = test system: Mus musculus; experiment: Anti-alzheimer activity against oral dosed mouse brain assessed as restoration of reduced GSH level by […]; format: functional, organism-based
How it was run: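 Brains from the i.c.v. Aβ1–42 mice were homogenized and deproteinized with metaphosphoric acid. After neutralization, samples were diluted in 50 mM MES (pH 6.0, 1 mM EDTA). GSH was measured by enzymatic recycling with DTNB, reading TNB absorbance at 412 nm.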

[9] = AUC in CD-1 mouse measured in per mg of brain tissue at 500 mg/kg, ip; format: ADME, organism-based; set-up: dose 500 mg/kg, route ip; settings: in vivo
How it was run: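 Male CD-1 mice, eight weeks old, N = 4 per time point. They received oral prodrug at 250 mg/kg, or ψ-GSH at 500 mg/kg i.p. for comparison. Blood and brain were taken at 2, 4 and 6 h. Brain was homogenized 1:5 (w/v) in DPBS. Plasma and homogenate were treated with 100 mM N-ethylmaleimide for 10 min at ambient temperature, deproteinized with 3% sulfosalicylic acid, then quantified by positive-ESI LC-MS/MS MRM, with ψ-GSH read as its NEM adduct.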

[10] = test system: Mus musculus; experiment: Anti-alzheimer activity against APP/PS1 mouse model assessed as reduction in insoluble Abeta1-42 at 500 mg/kg, po […] by ELISA assay relative to control; format: functional; set-up: scale not given: the % may be the effect or the level left
How it was run: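 APP/PS1 mice, 3–4 months old, were gavaged with ψ-GSH 500 mg/kg or saline three times weekly for 12 weeks. Insoluble brain Aβ1–42 was quantified by sandwich ELISA and expressed as % of saline-treated APP/PS1 mice.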

[11] = organism: Mus musculus; experiment: Anti-alzheimer activity against A-beta injected mouse assessed as reduction in microglial activation in dentate gyrase region by GFAP staining based analysis; format: functional, organism-based; settings: in the assay text read “Iba1 staining” for “GFAP staining”
How it was run: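 C57BL/6 mice were dosed with compound at 250 mg/kg once daily for 12 days; Aβ1–42 oligomers were given i.c.v. on day 4. Half-brains were fixed in 4% PFA for 24 h and sucrose-cryoprotected. 40 μm coronal sections, every 12th (4–6 sections), were immunostained for GFAP (astrocytes) or Iba1 (microglia) by ABC/DAB after antigen retrieval. Stained area fraction in dorsal hippocampus or dentate gyrus was measured stereologically at ×40.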

[12] = test system: Mus musculus; experiment: Anti-alzheimer activity against APP/PS1 mouse model assessed as increase in spatial memory development at 500 mg/kg, po measured after 4 days by Morris water maze test; format: functional, organism-based; settings: time 4.0 day
[13] = test system: Mus musculus; experiment: Anti-alzheimer activity against APP/PS1 mouse model assessed as escape latency at 500 mg/kg, po measured after 4 days by Morris water maze test (reference value: 6.64+/-1.58 sec); format: functional; settings: time 4 day
[14] = test system: Mus musculus; experiment: Anti-alzheimer activity against APP/PS1 mouse model assessed as time spent in the target quadrant at 500 mg/kg, po measured after 4 days by Morris water maze test (reference value: 16.39+/-3.39%); format: functional; settings: time 4 day
[15] = Reversal of resistant against ip dosed Abeta1-42 induced cognitive impairment in mouse assessed as reduction in repetitive arm entries (reference value: 3.22+/-0.27); settings: in vivo
[16] = Stability in CD-1 mouse brain homogenate assessed as half life at 1 uM measured upto 240 mins by LC-MS/MS analysis; format: ADME, tissue-based; how it was run: as §2

SMILES: Cl.N[C@@H](CNC(=O)N[C@@H](CS)C(=O)NCC(=O)OC1CCCC1)C(=O)OC1CCCC1
- Activity [4]: Active
- t1/2 [1]: 4.87 h
- t1/2 [2]: 5.24 h
- t1/2 [3]: 72.2 h
- Stability [5]: Stable
- repetitive arm entries [6]: 1.8

SMILES: N[C@@H](CNC(=O)N1CSC[C@H]1C(=O)NCC(=O)O)C(=O)O
- half-life at 1 µM [7]: 116 h
- half-life at 1 µM [3]: 30.6 h

SMILES: CCOC(=O)SC[C@H](NC(=O)NC[C@H](N)C(=O)OC1CCCC1)C(=O)NCC(=O)OC1CCCC1
- t1/2 [3]: 61.32 h

The next lines start with results.

- t1/2 [1]: 27.7 h
- t1/2 [2]: 38.5 h
- t1/2 [3]: 47.14 h
SMILES: CCOC(=O)SC[C@H](NC(=O)NC[C@H](N)C(=O)O)C(=O)NCC(=O)O

- t1/2 [3]: 25.57 h
SMILES: N[C@@H](CNC(=O)N1C(=O)SC[C@H]1C(=O)NCC(=O)O)C(=O)O

- t1/2 [1]: 28.88 h
- t1/2 [2]: 5.02 h
- t1/2 [3]: 5.8 h
SMILES: CC(=O)SC[C@H](NC(=O)NC[C@H](N)C(=O)O)C(=O)NCC(=O)O

- half-life at 1 µM ([1]; CD-1, mouse, gastric phase of gastrointestinal tract): 28.8 h
- AUC [9]: 8.06 nmol·h
- Activity [11]: Active
- half-life at 1 µM [7]: 0.02 h
- half-life at 1 µM ([2]; CD-1, mouse, intestinal phase of gastrointestinal tract): 1.28 h
- half-life at 1 µM [3]: 0.23 h
- repetitive arm entries [15]: 0.5
- half-life at 1 µM [16]: 1.51 h
SMILES: N[C@@H](CNC(=O)N[C@@H](CS)C(=O)NCC(=O)O)C(=O)O
- Activity [8]: Active
- Activity [10]: 90.8%
- Activity [12]: Active
- Time [13]: 6.9 s
- Activity [14]: 21.76%
